Reference: ChEMBL document CHEMBL2157898 (J Med Chem, 2012)

Legend:
Mus musculus [1] = test: Antidiabetic activity in DIO mouse expressing human GCGR assessed as total blood GLP1 level at 3 mg/kg/day measured on day 11 (reference value: 46 +/- 4 pM); type: functional
Mus musculus [2] = organism: Mus musculus; test: Toxicity in DIO mouse expressing human GCGR assessed as morphological changes in pancreatic tissues; type: organism-based; settings: in vivo
Plasma = test: Plasma concentration in DIO mouse expressing human GCGR at 10 mg/kg/day measured on day 5; type: ADME, organism-based; settings: in vivo
Outline: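 Diet-induced obese hGCGR mice received the compound in high-fat-diet feed at 3 or 10 mpk per day for 11 days (n = 11−15). Postprandial plasma drug levels were measured on day 5.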

[3] = Oral bioavailability in mouse at 2 mg/kg; type: ADME, organism-based; settings: in vivo
Outline: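 Mouse pharmacokinetics: 1 mg/kg IV and 2 mg/kg PO. Parameters were calculated from blood concentrations. The oral dose was a solution in DMSO:Tween80:water (5:10:85 by volume).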

[4] = Plasma clearance in monkey at 0.5 mg/kg, iv and 2 mg/kg, po; type: ADME, organism-based, Macaca mulatta; settings: rhesus monkey
Outline: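 IV/PO pharmacokinetic study with plasma clearance, Vdss and oral bioavailability derived. Doses were rat 2/2, dog 0.5/0.5 and rhesus 0.5/2 mg/kg. The oral dose was a suspension in 0.5% aqueous methylcellulose.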

Mus musculus [5] = test: Antidiabetic activity in ob/ob mouse expressing human GCGR assessed as suppression of blood glucose AUC (0 to 6 hrs) at 10 mg/kg, po; type: functional
[6] = molecular target: T1, Gastric inhibitory polypeptide receptor (Homo sapiens, UniProt P48546); test: Antagonist activity at human GIPR expressed in CHO cells assessed as inhibition of glucagon-induced cAMP accumulation preincubated for 30 mins prior to glucagon challenge measured after 30 mins post glucagon challenge by liquid scintillation counter; type: functional, cell-based
T1 sequence (P48546 whole entry): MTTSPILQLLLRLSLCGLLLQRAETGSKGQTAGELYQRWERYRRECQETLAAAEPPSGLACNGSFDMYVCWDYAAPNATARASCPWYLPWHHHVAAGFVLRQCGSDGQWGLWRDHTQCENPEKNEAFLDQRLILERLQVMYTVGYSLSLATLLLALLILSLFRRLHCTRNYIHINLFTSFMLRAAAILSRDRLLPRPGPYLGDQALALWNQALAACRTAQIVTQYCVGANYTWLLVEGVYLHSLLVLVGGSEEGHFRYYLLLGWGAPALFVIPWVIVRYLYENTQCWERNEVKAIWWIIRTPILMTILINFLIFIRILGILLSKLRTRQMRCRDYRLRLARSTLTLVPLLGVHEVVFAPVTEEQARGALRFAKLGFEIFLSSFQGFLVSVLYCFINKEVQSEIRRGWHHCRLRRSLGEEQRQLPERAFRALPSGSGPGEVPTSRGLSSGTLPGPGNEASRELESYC
Outline: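 CHO cells expressing human GIPR were handled as for the GCGR cAMP assay: preincubation with compound for 30 min in final 5% DMSO, agonist stimulation for 30 min at room temperature, and radiometric cAMP detection after 3 h with kit detection buffer. Results are IC50 values.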

Uncharacterized protein = Uncharacterized protein (Macaca mulatta, UniProt A0A1D5QZY8); test: Antagonist activity at rhesus monkey GCGR expressed in CHO cells assessed as inhibition of glucagon-induced cAMP accumulation preincubated for 30 mins prior to glucagon challenge measured after 30 mins post glucagon challenge by liquid scintillation counter; type: functional, cell-based
Outline: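 CHO cells stably expressing the receptor were grown 3–4 days in IMDM with 10% FBS, 1 mM L-glutamine, pen-strep and 500 ug G418/mL, lifted enzyme-free and resuspended in stimulation buffer. They were preincubated 30 min with compound (final 5% DMSO), then stimulated with glucagon (250 pM) for 30 min at room temperature. Kit detection buffer was added for 3 h and bound radioactivity counted. IC50 is mean ± SD where N ≥ 2.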

Mus musculus [7] = test: Antidiabetic activity in DIO mouse expressing human GCGR assessed as suppression of blood glucose level at 3 mg/kg/day measured on day 10; type: functional
Outline: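 Diet-induced obese hGCGR mice received compound in high-fat diet feed at 3 or 10 mpk per day for 11 days (n = 11−15). Nonfasting blood glucose was measured on days 3 and 10. Percent correction was calculated relative to the difference between vehicle control and lean hGCGR mice; significance was taken as p < 0.05 vs controls.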

[8] = molecular target: Voltage-gated inwardly rectifying potassium channel KCNH2 (Homo sapiens, UniProt Q12809); test: Binding affinity to human ERG
Rattus norvegicus = test: Dose normalized AUC in rat at 2 mg/kg, po; type: ADME, organism-based; set-up: dose 2 mg/kg, route oral; settings: in vivo
Outline: (§1)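 PK used IV/PO doses of 1/2 mg/kg in mouse, 2/2 in rat, 0.5/0.5 in dog and 0.5/2 in monkey. The oral vehicle in mice was a solution in DMSO:Tween80:water (5:10:85 by volume); other species received a suspension in 0.5% aqueous methylcellulose. Mouse parameters came from blood concentrations. nAUC is dose-normalized oral AUC.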

[9] = molecular target: Vasoactive intestinal polypeptide receptor 1 (Homo sapiens, UniProt P32241); test: Antagonist activity at human VPAC1 expressed in HT-29 cells assessed as inhibition of glucagon-induced cAMP accumulation preincubated for 30 mins prior to glucagon challenge measured after 30 mins post glucagon challenge by liquid scintillation counter; type: functional, cell-based
Outline: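 VPAC1 was expressed in HT29 cells. cAMP was measured under conditions similar to the GCGR assay: 30 min compound preincubation, 30 min agonist stimulation at room temperature, radiometric cAMP read-out, IC50.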

[10] = Drug uptake in mouse expressing human GCGR at 10 mg/kg, po measured at 60 mins; type: ADME, organism-based; set-up: dose 10 mg/kg, route oral; settings: in vivo, read-out: Drug uptake
Outline: (§2)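 hGCGR mice were dosed orally at 3, 10 or 30 mpk 1 h before an IP glucagon challenge (15 μg/kg). […] Drug levels were determined at 60 min post dose.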

Homo sapiens = organism: Homo sapiens; test: Reduction of HbA1c level in type2 diabetic patients at 60 mg, qd relative to baseline; type: functional; set-up: scale not given: the % may be the effect or the level left
Cytochrome P450 2B6 = Cytochrome P450 2B6 (Homo sapiens, UniProt P20813); test: Inhibition of human CYP2B6 in liver microsomes assessed as bupropion hydroxylation after 48 hrs; type: ADME, Microsome
Outline: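 Human liver microsomes were used with marker activities: phenacetin O-deethylation for 1A2, bupropion hydroxylation for 2B6, paclitaxel 6α-hydroxylation for 2C8, diclofenac 4′-hydroxylation for 2C9, dextromethorphan O-demethylation for 2D6 and chlorzoxazone […]-hydroxylation for 2E1. IC50 in μM is given as mean ± SD.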

[11] = Drug uptake in mouse expressing human GCGR at 3 mg/kg, po measured at 60 mins; type: ADME, organism-based; set-up: dose 3 mg/kg, route oral; settings: in vivo, read-out: Drug uptake; outline: as §2
[12] = Plasma concentration in rhesus monkey at 3 mg/kg administered via nasogastric tube measured at 4 hrs; type: ADME, organism-based, Macaca mulatta; set-up: dose 3 mg/kg; settings: po
Outline: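 Chair-restrained rhesus monkeys were dosed via nasogastric tube at 0.3, 1 or 3 mpk (N = 4). An intramuscular glucagon challenge (15 μg/kg) was given 4 h later. Plasma drug levels were taken at 4 h post dose.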

Mus musculus [13] = test: Antidiabetic activity in DIO mouse expressing human GCGR assessed as blood glucagon level at 10 mg/kg/day measured on day 11 (reference value: 445 +/- 55 pg/ml); type: functional
[14] = Elimination half life in mouse at 1 mg/kg, iv and 2 mg/kg, po; type: ADME, organism-based; settings: in vivo, read-out: beta t1/2 (converted); outline: as §1
[15] = Elimination half life in dog at 0.5 mg/kg, iv and 0.5 mg/kg, po; type: ADME, organism-based, Canis lupus familiaris; settings: in vivo, read-out: beta t1/2 (converted); outline: as §1

Cytochrome P450 2B6, sequence (P20813 whole entry): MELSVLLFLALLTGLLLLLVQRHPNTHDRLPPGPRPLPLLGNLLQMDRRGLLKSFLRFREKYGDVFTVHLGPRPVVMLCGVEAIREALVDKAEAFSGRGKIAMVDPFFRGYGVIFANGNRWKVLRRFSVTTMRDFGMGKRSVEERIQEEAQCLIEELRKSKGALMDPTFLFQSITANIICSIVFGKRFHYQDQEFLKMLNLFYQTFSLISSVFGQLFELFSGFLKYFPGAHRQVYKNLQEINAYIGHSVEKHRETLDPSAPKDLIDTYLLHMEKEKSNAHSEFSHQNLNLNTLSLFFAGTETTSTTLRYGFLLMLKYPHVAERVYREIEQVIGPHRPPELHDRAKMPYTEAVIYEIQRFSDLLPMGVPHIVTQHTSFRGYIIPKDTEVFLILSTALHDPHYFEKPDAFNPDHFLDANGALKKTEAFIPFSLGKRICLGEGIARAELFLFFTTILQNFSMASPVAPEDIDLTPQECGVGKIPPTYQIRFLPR
Vasoactive intestinal polypeptide receptor 1, sequence (P32241 whole entry): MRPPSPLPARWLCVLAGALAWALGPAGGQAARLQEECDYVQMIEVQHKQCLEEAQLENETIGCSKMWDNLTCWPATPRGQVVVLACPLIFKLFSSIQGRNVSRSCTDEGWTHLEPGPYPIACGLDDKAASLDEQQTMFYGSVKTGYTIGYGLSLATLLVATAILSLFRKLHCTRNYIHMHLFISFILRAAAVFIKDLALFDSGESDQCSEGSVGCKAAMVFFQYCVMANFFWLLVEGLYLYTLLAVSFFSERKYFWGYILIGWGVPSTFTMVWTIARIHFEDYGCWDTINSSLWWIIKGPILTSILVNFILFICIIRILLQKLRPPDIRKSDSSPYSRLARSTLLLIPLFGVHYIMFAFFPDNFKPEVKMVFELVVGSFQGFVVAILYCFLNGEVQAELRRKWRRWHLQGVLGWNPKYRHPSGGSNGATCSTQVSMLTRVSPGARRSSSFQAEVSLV
Voltage-gated inwardly rectifying potassium channel KCNH2, sequence (Q12809 whole entry): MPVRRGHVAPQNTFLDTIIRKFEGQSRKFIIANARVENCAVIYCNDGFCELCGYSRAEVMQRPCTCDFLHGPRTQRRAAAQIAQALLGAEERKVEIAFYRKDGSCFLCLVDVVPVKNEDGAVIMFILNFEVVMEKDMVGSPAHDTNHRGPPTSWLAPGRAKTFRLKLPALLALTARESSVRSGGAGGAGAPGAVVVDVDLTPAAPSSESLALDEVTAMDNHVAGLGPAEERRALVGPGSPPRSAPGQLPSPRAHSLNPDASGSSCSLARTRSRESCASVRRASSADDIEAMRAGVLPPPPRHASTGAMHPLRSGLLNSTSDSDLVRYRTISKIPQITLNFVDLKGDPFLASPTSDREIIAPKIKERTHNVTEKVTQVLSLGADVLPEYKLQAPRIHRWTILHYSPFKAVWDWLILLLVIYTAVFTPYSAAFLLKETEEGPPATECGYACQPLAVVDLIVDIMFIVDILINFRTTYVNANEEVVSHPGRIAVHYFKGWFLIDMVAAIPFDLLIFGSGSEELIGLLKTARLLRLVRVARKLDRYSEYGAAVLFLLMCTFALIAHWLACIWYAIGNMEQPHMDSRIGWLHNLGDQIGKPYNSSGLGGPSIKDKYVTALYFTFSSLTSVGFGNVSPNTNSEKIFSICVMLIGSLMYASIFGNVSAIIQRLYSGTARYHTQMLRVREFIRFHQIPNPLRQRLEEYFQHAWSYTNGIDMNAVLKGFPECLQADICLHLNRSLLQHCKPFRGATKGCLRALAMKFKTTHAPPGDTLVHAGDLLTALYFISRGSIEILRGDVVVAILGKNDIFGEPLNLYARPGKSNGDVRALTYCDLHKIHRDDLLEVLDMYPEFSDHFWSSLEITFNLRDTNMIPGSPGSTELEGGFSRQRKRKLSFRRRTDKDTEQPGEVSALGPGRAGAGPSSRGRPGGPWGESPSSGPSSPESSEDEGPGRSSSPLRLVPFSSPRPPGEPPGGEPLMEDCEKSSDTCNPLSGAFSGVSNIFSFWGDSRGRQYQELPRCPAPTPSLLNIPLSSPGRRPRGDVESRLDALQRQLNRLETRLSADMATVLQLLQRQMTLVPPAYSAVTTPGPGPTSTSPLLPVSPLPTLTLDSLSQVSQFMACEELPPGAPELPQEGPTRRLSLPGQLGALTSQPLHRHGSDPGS
Uncharacterized protein, sequence (A0A1D5QZY8 whole entry): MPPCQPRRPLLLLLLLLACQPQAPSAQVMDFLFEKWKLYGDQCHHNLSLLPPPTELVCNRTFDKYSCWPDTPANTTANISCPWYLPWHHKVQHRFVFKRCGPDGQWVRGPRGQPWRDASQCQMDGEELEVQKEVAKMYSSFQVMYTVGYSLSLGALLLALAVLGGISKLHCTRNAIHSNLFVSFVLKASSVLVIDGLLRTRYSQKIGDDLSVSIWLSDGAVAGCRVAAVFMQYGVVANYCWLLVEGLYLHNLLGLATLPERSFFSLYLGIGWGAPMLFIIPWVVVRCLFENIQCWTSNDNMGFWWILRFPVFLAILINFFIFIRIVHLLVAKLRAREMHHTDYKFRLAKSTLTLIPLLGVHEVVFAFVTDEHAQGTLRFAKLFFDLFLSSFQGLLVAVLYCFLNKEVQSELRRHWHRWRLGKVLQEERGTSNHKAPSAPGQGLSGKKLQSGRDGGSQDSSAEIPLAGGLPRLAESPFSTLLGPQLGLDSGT

## COc1ccc2cc(-c3cc(-c4cc(Cl)cc(Cl)c4)nn3[C@@H](C)c3ccc(C(=O)NCCC(=O)O)cc3)ccc2c1 [MK-0893]
Mus musculus [1]
  Activity: 89 pM
Mus musculus [2]
  Activity: Non-toxic
Plasma
  concentration: 0.82 µM
[3]
  bioavailability: 37%
[4]
  clearance: 0.15 L/h/kg
Mus musculus [5]
  Activity: 39%
[6]
  IC50: 1.02 µM
Uncharacterized protein
  IC50: 0.0555 µM
Mus musculus [7]
  Activity: 89%
[8]
  IC50: > 10 µM
Rattus norvegicus
  AUC/dose: 1.7 µM·h/mg/kg
[9]
  IC50: 11.6 µM
[10]
  concentration at 1 h: 1.15 µM
Homo sapiens
  Activity: 1.1%
Cytochrome P450 2B6
  IC50: 23 µM
[11]
  concentration at 1 h: 0.26 µM
[12]
  concentration at 4 h: 0.7 µM
Mus musculus [13]
  Activity: 2390 pg/mL
[14]
  half-life: 5.2 h
[15]
  half-life: 17 h
